Assay results: PubChem BioAssay AID624007 (Broad Institute, 2012)
Unmarked numbers belong to inactive results.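 The calls were made as follows: active = compounds lowering the uptake signal whose fitted half-maximal concentration is at most twice their top valid dose; inconclusive = flat curve between 30% and 70% signal loss, or poor fit; inactive = opposite direction, flat near zero, or potency beyond limit.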

Assay: DiI-HDL uptake inhibition in parental ldlA7 cells, dose response, counter-screen for SR-BI HDL uptake inhibitor project, cell-based, CHO ldlA7, fluorescence, dry powder, set 2 (AID 624007)
Conditions: 3 h
Outline: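 assay system = ldlA7 CHO cells without LDL receptor, no mSR-BI overexpression | timing = 3 h exposure at 37 °C | signal = bottom-read fluorescence after PBS washes, excitation 550 nm, emission 595 nm | reagent = DiI-labelled HDL, 10 µg/mL final | doses = pin-transferred compounds | medium = HEPES-buffered (pH 7.4) F12 plus 0.5% fatty acid-free BSA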

CC(C)NC(=O)Nc1ccc2c(c1)C(=O)N([C@H](C)CO)C[C@@H](C)[C@H](CN(C)S(=O)(=O)c1ccc(Cl)cc1)O2
DiI-HDL uptake signal change vs neutral control (%), lower = more inhibition (at 0.001 nM): -2.43% | DiI-HDL uptake signal change vs neutral control (%), lower = more inhibition (at 0.1 nM): 5.95%

CC(C)NC(=O)Nc1ccc2c(c1)C(=O)N([C@@H](C)CO)C[C@H](C)[C@@H](CN(C)S(=O)(=O)c1ccc(Cl)cc1)O2
DiI-HDL uptake signal change vs neutral control (%), lower = more inhibition (at 0.002 nM): 5.3%

CC(C)NC(=O)Nc1ccc2c(c1)CC(=O)N([C@H](C)CO)C[C@@H](C)[C@H](CN(C)S(=O)(=O)c1ccc(Cl)cc1)O2
DiI-HDL uptake signal change vs neutral control (%), lower = more inhibition (at 0.1 nM): 4.77%

CC(C)NC(=O)Nc1ccc2c(c1)C(=O)N([C@H](C)CO)C[C@@H](C)[C@@H](CN(C)S(=O)(=O)c1ccc(Cl)cc1)O2
DiI-HDL uptake signal change vs neutral control (%), lower = more inhibition (at 0.6 nM): 5.71%

CC(C)NC(=O)Nc1ccc2c(c1)C(=O)N([C@@H](C)CO)C[C@@H](C)[C@@H](CN(C)S(=O)(=O)c1ccc(Cl)cc1)O2
DiI-HDL uptake signal change vs neutral control (%), lower = more inhibition (at 1.6 nM): 4.53%

CC(C)NC(=O)Nc1ccc2c(c1)C(=O)N([C@H](C)CO)C[C@H](C)[C@H](CN(C)S(=O)(=O)c1ccc(Cl)cc1)O2
DiI-HDL uptake signal change vs neutral control (%), lower = more inhibition (at 15 nM): 8.44%

CC(C)NC(=O)Nc1ccc2c(c1)C(=O)N([C@@H](C)CO)C[C@H](C)[C@H](CN(C)S(=O)(=O)c1ccc(Cl)cc1)O2
DiI-HDL uptake signal change vs neutral control (%), lower = more inhibition (at 46 nM): 8.74%

CC(C)NC(=O)Nc1cccc2c1O[C@@H](CN(C)S(=O)(=O)c1ccc(Cl)cc1)[C@H](C)CN([C@H](C)CO)C2=O
DiI-HDL uptake signal change vs neutral control (%), lower = more inhibition (at 420 nM): 9.23%
